From ChEMBL document CHEMBL1138064, “Discovery of N-[(3R)-1-azabicyclo[2.2.2]oct-3-yl]furo[2,3-c]pyridine-5-carboxamide, an agonist of the alpha7 nicotinic acetylcholine receptor, for the potential treatment of cognitive deficits in schizophrenia: synthesis and structure--activity relationship” (J Med Chem, 2006)
pKi: −log10 of the molar value. Calls of active or inactive are those of the source. The rule behind the calls is not given here.

How the values were obtained:
[1] = Clearance in rat constant infusion model; assay type: ADME, organism-based; settings: in vivo, iv
Method in brief: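 Clearance determined in a rat constant infusion model.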

[2] = target: Neuronal acetylcholine receptor subunit alpha-7 (Rattus norvegicus) (UniProt Q05941); test: Activity at alpha-7 nAChR in Sprague-Dawley rat hippocampal neurons assessed as induction of MLA-inhibited desensitizing inward current at 3 uM relative to (-)-nicotine; assay type: functional, tissue-based; set-up: scale not given: the % may be the effect or the level left; settings: Hippocampus
Method in brief: (§1)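 Rat hippocampal neurons were recorded by whole-cell patch clamp with rapid agonist application. Desensitizing inward currents were measured, and α7 mediation was tested with MLA (10 nM), n = 3.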

[3] = target: Neuronal acetylcholine receptor subunit alpha-7 (Rattus norvegicus) (UniProt Q05941); test: Activity at alpha-7 nAChR in Sprague-Dawley rat hippocampal neurons assessed as induction of MLA-inhibited desensitizing inward current at 30 uM relative to (-)-nicotine; assay type: functional, tissue-based; set-up: scale not given: the % may be the effect or the level left; settings: Hippocampus; method in brief: as §1
Rattus norvegicus [4] = test: Reversal of amphetamine-induced gating deficit in Sprague-Dawley at 0.3 mg/kg, iv; assay type: functional, organism-based; set-up: dose 0.3 mg/kg
Method in brief: (§2)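 Anesthetised rats; d-amphetamine 1 mg/kg iv given to disrupt auditory gating recorded in the hippocampal CA3 region (conditioning vs test responses, analogous to human P50). Agonist given iv afterwards; read-out is % gating versus amphetamine-alone. The 10 mg/kg dose was run as a separate experiment. Brain drug levels were measured after the iv doses.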

Rattus norvegicus [5] = test: Reversal of amphetamine-induced gating deficit in Sprague-Dawley at 1 mg/kg, iv; assay type: functional, organism-based; set-up: dose 1 mg/kg; method in brief: as §2
[6] = target: Sodium-dependent noradrenaline transporter (Homo sapiens) (UniProt P23975); test: Inhibition of human NE transporter at 1 uM
[7] = target: B2 bradykinin receptor (Homo sapiens) (UniProt P30411); test: Inhibition of B2 receptor at 1 uM
[8] = target: Cannabinoid receptor 1 (Homo sapiens) (UniProt P21554); test: Inhibition of CB1 receptor at 1 uM
[9] = target: Gastrin/cholecystokinin type B receptor (Homo sapiens) (UniProt P32239); test: Inhibition of CCK2 receptor at 1 uM
[10] = target: D(2) dopamine receptor (Homo sapiens) (UniProt P14416); test: Inhibition of D2 receptor at 1 uM
[11] = target: D(4) dopamine receptor (Homo sapiens) (UniProt P21917); test: Inhibition of D4.4 receptor at 1 uM
[12] = target: 5-hydroxytryptamine receptor 5A (Homo sapiens) (UniProt P47898); test: Inhibition of 5HT5A receptor at 1 uM
[13] = target: 5-hydroxytryptamine receptor 6 (Homo sapiens) (UniProt P50406); test: Inhibition of 5HT6 receptor at 1 uM
[14] = target: 5-hydroxytryptamine receptor 7 (Homo sapiens) (UniProt P34969); test: Inhibition of 5HT7 receptor at 1 uM
[15] = target: Sodium-dependent serotonin transporter (Homo sapiens) (UniProt P31645); test: Inhibition of human 5-HT transporter at 1 uM
[16] = target: L-type calcium channel, verapamil site (Homo sapiens, UniProt O60840+Q01668+Q13698+Q13936); test: Inhibition of verapamil site of Calcium channel L type at 1 uM; assay type: protein assay
Homo sapiens [17] = species: Homo sapiens; test: Inhibition of Small conductance calcium-activated potassium channel at 1 uM
[18] = target: Phosphodiesterase 3 (Homo sapiens) (UniProt Q14432+Q13370); test: Inhibition of PDE3 at 1 uM; assay type: protein assay
Homo sapiens [19] = species: Homo sapiens; test: Inhibition of elastase at 1 uM
[20] = target: Cathepsin B (Homo sapiens) (UniProt P07858); test: Inhibition of cathepsin B at 1 uM
[21] = target: Human immunodeficiency virus type 1 protease (Human immunodeficiency virus 1) (UniProt Q72874); test: Inhibition of HIV1 protease at 1 uM
Homo sapiens [22] = species: Homo sapiens; test: Inhibition of stimulated adenylate cyclase at 1 uM
Homo sapiens [23] = species: Homo sapiens; test: Inhibition of phospholipase C at 1 uM
MAO-A = MAO-A (Homo sapiens, UniProt P21397); test: Inhibition of MAO-A at 1 uM
[24] = target: Sodium/potassium-transporting ATPase (Homo sapiens) (UniProt P05023+P14415+P05026+P50993+P54709+P13637+Q13733+P54710); test: Inhibition of Sodium/potassium-transporting ATPase at 1 uM; assay type: protein-complex assay
[25] = Ratio of drug level in brain against plasma in rat by MBUA method after 60 min; assay type: ADME, organism-based; settings: brain and plasma
[26] = target: Neuronal acetylcholine receptor subunit alpha-7 (Rattus norvegicus, UniProt Q05941); test: Displacement of [3H]MLA from alpha-7 nAChR in Sprague-Dawley rat brain homogenates; assay type: tissue-based
Method in brief: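 Rat brain homogenate binding assay with [3H]MLA as radioligand. Values are the average of two or more experiments.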

[27] = target: Sodium-dependent dopamine transporter (Homo sapiens) (UniProt Q01959); test: Inhibition of dopamine uptake at human DA transporter at 1 uM
[28] = target: Neuronal acetylcholine receptor; alpha4/beta2 (Rattus norvegicus) (UniProt P09483+P12390); test: Inhibition of [3H]cytisine binding to alpha4beta2 nAChR in rat brain homogenate at 1 uM; assay type: tissue-based
Method in brief: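 Radioligand displacement in rat brain homogenate with [³H]cytisine as the α4β2 ligand; test compound at 1 µM; value reported as % block of binding.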

[29] = Half life in human liver microsome; assay type: ADME; settings: liver microsomes
[30] = target: Adenosine receptor A3 (Homo sapiens) (UniProt P0DMS8); test: Inhibition of adenosine A3 receptor at 1 uM
[31] = Metabolic stability in Sprague-Dawley rat liver microsomes after 1 hr; assay type: ADME, Microsome; settings: read-out: Stability
Method in brief: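 Rat liver microsomes incubated with compound, in vitro metabolism; read-out is percent of parent remaining at 1 h.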

[32] = target: Serotonin 3 (5-HT3) receptor; test: Activity at 5HT3 receptor expressed in SHEP1 cells by FLIPR assay; assay type: functional, cell-based, Homo sapiens
Method in brief: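 Cell-based FLIPR functional assay in SH-EP1 cells expressing 5-HT3.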

[33] = target: Endothelin receptor type B (Homo sapiens) (UniProt P24530); test: Inhibition of human ETB receptor at 1 uM
Homo sapiens [34] = species: Homo sapiens; test: Inhibition of GABA receptor at 1 uM
[35] = target: Platelet-derived growth factor receptor (Homo sapiens) (UniProt P09619+P16234); test: Inhibition of PDGF receptor at 1 uM; assay type: protein-complex assay
[36] = target: Histamine H1 receptor (Homo sapiens) (UniProt P35367); test: Inhibition of central histamine H1 receptor at 1 uM
Homo sapiens [37] = species: Homo sapiens; test: Inhibition of ML1 receptor at 1 uM
[38] = target: Kappa-type opioid receptor (Homo sapiens) (UniProt P41145); test: Inhibition of human kappa opioid receptor at 1 uM
[39] = target: Mu-type opioid receptor (Homo sapiens) (UniProt P35372); test: Inhibition of human mu opioid receptor at 1 uM
[40] = target: Nociceptin receptor (Homo sapiens) (UniProt P41146); test: Inhibition of ORL1 receptor at 1 uM
[41] = target: 5-hydroxytryptamine receptor 1A (Homo sapiens) (UniProt P08908); test: Inhibition of 5HT1A receptor at 1 uM
[42] = target: 5-hydroxytryptamine receptor 2C (Homo sapiens) (UniProt P28335); test: Inhibition of 5HT2C receptor at 1 uM
[43] = target: Vasopressin V1a receptor (Homo sapiens) (UniProt P37288); test: Inhibition of V1A receptor at 1 uM

Sequence of Neuronal acetylcholine receptor subunit alpha-7 (Rattus norvegicus) (Q05941 whole entry): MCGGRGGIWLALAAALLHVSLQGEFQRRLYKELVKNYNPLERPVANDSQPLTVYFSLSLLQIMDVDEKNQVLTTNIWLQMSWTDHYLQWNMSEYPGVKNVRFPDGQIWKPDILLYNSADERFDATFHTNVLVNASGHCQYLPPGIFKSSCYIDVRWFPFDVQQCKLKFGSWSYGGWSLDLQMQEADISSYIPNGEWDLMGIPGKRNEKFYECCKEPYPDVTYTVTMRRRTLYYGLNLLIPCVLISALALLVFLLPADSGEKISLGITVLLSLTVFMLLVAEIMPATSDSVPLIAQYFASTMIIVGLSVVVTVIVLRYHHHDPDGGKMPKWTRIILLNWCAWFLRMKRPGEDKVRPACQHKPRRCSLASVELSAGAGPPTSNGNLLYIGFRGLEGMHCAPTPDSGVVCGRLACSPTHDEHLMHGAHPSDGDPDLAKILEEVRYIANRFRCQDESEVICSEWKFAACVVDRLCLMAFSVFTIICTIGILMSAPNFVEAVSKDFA
Sequence of Sodium-dependent noradrenaline transporter (Homo sapiens) (P23975 whole entry): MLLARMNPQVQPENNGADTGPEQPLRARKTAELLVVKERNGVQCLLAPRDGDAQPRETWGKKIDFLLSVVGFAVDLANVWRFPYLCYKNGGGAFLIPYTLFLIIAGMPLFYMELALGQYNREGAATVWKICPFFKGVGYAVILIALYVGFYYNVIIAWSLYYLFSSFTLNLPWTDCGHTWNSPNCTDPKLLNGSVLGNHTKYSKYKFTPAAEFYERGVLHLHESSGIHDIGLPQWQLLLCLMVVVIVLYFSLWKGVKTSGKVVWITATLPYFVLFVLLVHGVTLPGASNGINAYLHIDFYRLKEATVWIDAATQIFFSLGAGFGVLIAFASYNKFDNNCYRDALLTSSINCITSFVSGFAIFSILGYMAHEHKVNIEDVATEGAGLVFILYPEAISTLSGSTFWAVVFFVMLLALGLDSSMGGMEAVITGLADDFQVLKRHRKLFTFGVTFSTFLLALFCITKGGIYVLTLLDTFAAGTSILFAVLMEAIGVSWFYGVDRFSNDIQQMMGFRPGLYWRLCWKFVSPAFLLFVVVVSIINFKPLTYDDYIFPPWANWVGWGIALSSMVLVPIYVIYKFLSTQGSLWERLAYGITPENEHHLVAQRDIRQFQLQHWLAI
Sequence of MAO-A (P21397 whole entry): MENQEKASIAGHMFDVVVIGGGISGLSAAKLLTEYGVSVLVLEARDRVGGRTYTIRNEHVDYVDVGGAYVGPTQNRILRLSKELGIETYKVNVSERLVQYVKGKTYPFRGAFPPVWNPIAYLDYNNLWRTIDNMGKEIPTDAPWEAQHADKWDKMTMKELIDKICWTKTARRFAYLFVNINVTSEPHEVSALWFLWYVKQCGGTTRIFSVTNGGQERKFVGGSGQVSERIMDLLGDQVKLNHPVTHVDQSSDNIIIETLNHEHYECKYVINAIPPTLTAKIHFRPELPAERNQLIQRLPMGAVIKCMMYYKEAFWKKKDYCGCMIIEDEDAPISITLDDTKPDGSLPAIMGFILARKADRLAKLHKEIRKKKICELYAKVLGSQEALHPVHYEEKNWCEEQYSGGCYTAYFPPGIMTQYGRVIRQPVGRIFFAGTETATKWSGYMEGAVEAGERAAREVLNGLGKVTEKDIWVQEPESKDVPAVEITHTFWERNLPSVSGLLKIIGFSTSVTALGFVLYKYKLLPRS
Sequence of Mu-type opioid receptor (Homo sapiens) (P35372 whole entry): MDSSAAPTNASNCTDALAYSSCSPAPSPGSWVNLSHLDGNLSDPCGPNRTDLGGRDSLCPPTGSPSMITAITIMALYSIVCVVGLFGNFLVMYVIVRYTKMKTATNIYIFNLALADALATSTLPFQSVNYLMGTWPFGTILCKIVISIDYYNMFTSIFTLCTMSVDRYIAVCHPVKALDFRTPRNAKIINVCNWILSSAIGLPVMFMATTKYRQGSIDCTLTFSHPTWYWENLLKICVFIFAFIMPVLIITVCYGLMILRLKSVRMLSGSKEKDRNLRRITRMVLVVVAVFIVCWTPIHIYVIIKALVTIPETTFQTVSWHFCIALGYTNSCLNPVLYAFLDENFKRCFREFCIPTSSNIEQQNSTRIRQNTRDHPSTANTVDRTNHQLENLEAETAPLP
Sequence of 5-hydroxytryptamine receptor 2C (Homo sapiens) (P28335 whole entry): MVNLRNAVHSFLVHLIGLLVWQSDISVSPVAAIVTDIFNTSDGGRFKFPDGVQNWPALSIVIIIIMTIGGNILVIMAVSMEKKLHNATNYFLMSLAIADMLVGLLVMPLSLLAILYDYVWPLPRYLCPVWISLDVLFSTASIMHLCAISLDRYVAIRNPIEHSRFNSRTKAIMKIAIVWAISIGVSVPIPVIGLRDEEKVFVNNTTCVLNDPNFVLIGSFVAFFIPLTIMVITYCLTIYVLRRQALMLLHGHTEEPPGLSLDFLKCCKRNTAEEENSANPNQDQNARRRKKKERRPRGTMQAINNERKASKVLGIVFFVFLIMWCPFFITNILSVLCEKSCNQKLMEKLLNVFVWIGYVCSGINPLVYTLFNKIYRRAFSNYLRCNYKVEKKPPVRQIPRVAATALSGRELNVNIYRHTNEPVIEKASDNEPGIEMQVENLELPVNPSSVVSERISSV
Sequence of D(2) dopamine receptor (Homo sapiens) (P14416 whole entry): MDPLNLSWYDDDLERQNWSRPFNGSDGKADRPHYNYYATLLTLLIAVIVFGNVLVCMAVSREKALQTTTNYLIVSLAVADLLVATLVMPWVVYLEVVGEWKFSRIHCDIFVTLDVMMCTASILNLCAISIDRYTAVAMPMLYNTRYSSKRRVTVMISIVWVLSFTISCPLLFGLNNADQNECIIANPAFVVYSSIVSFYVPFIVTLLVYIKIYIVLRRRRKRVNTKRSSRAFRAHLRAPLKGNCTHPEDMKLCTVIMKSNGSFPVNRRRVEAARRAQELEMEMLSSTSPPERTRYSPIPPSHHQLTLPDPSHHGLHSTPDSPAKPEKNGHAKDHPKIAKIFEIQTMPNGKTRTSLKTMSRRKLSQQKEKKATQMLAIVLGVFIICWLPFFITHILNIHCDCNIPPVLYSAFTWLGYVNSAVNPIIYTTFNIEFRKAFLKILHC
Sequence of Endothelin receptor type B (Homo sapiens) (P24530 whole entry): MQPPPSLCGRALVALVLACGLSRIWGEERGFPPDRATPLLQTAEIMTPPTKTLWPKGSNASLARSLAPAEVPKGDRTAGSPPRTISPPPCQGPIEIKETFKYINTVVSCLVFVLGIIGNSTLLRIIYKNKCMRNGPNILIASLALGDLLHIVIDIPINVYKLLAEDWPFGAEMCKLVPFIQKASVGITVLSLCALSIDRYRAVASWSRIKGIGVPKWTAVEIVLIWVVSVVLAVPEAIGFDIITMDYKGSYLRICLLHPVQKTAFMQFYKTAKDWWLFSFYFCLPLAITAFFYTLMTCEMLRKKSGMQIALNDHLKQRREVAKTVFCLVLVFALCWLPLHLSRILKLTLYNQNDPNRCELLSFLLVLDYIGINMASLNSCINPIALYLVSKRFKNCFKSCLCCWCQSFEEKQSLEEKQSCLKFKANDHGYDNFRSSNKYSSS
Sequence of Kappa-type opioid receptor (Homo sapiens) (P41145 whole entry): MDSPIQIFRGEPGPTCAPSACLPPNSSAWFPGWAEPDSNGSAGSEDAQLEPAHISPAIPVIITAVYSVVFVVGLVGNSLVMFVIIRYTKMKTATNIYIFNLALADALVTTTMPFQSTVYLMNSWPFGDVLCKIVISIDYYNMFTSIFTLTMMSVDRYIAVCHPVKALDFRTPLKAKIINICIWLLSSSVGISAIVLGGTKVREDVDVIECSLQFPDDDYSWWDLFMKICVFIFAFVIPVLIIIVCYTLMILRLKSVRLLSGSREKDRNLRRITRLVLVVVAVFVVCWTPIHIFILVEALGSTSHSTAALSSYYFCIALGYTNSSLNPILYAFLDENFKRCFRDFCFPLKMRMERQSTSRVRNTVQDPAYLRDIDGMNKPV
Sequence of Sodium-dependent serotonin transporter (Homo sapiens) (P31645 whole entry, looked up): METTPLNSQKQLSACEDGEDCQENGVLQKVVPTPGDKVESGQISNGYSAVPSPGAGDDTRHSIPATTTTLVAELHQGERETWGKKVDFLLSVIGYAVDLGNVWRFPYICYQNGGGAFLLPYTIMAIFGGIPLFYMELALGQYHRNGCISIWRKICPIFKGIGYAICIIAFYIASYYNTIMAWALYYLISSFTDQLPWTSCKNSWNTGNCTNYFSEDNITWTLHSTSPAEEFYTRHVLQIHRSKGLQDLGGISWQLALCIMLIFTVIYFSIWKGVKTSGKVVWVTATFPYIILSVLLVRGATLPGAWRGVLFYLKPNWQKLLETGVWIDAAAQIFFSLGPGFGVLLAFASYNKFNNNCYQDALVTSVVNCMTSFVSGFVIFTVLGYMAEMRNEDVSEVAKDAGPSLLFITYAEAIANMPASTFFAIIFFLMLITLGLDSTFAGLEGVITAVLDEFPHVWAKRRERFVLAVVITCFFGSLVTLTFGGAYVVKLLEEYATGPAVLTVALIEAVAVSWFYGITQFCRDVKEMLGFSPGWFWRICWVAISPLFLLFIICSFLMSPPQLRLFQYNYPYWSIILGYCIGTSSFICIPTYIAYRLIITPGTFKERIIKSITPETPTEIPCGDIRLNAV
Sequence of D(4) dopamine receptor (Homo sapiens) (P21917 whole entry): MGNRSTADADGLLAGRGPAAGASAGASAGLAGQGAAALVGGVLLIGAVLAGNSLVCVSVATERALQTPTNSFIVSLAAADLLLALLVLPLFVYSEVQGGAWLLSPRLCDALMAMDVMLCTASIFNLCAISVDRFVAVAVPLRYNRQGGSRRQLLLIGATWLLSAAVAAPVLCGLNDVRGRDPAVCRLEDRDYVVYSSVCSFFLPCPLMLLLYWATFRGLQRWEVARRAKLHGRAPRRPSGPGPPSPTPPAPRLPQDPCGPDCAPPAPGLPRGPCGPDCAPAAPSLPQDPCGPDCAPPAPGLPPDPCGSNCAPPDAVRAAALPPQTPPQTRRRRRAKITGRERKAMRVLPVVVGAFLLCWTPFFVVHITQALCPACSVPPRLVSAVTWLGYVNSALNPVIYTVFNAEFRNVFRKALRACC
Sequence of Neuronal acetylcholine receptor subunit alpha-7 (Q05941 whole entry): as the sequence (Q05941 whole entry) above

## O=C(N[C@H]1CN2CCC1CC2)c1cc2ccoc2cn1 [PHA-543613]
[1]
  clearance: 50 mL/min/kg
[2]
  Activity: 103%
[3]
  Activity: 220%
Rattus norvegicus [4]
  Activity: Active
Rattus norvegicus [5]
  Activity: Active
[6]
  inhibition: < 10%
[7]
  inhibition: < 10%
[8]
  inhibition: < 10%
[9]
  inhibition: < 10%
[10]
  inhibition: < 10%
[11]
  inhibition: 10%
[12]
  inhibition: < 10%
[13]
  inhibition: < 10%
[14]
  inhibition: < 10%
[15]
  inhibition: < 10%
[16]
  inhibition at 1 µM: < 10%
Homo sapiens [17]
  inhibition: < 10%
[18]
  inhibition: < 10%
Homo sapiens [19]
  inhibition: 22%
[20]
  inhibition: < 10%
[21]
  inhibition: < 10%
Homo sapiens [22]
  inhibition: < 10%
Homo sapiens [23]
  inhibition: < 10%
MAO-A
  inhibition at 1 µM: < 10%
[24]
  inhibition: < 10%
[25]
  Kp at 1 h: 1.5
[26]
  pKi: 8.06
[27]
  inhibition: < 10%
[28]
  inhibition: 13%
[29]
  half-life: > 2 h
[30]
  inhibition: 12%
[31]
  remaining at 1 h: 55%
[32]
  pKi: 6.20
[33]
  inhibition: < 10%
Homo sapiens [34]
  inhibition: < 10%
[35]
  inhibition: < 10%
[36]
  inhibition: < 10%
Homo sapiens [37]
  inhibition: 11%
[38]
  inhibition: < 10%
[39]
  inhibition: < 10%
[40]
  inhibition: < 10%
[41]
  inhibition: < 10%
[42]
  inhibition: < 10%
[43]
  inhibition: 14%
